High-throughput results deposited in PubChem by The Scripps Research Institute Molecular Screening Center.
HTRA1 inhibitor = HTRA1 serine protease inhibitors, primary screen, biochemical, fluorescence polarization, HTS. recombinant HTRA1, FP-rhodamine activity-based probe. inhibition, % at 5.96 µM. Q92743. 0.5% of 340,000 active. AID 504803, 2011; in the data active = inhibition above about 36%
TCR-CD3 inh = inhibitors of human TCR-CD3 interaction, primary screen, biochemical, fluorescence, TAMRA-labeled TCR probe. T-cell receptor (TCR). inhibition, % at 9.4 µM. 0.37% of 360,000 active. AID 651800, 2012;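 also: recombinant mutant TCR 2C K166C tagged with TAMRA read by polarization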
PRMT1 FP inh = PRMT1 methyltransferase inhibitors, primary screen, biochemical, fluorescence polarization; Protein arginine N-methyltransferase 1 (Homo sapiens), Q99873; recombinant PRMT1, activity-based probe fluorescence polarization; inhibition, % at 2.79 µM; 1.3% of 370,000 active; AID 652257, 2013;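 active = inhibition above about 21% made by adding two undisclosed values, limit read from the data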
ABHD4 inh = ABHD4 inhibitors, primary screen, biochemical, fluorescence polarization, mouse; inhibition, % at 8.92 µM; AID 720543, 2013; (Lyso)-N-acylphosphatidylethanolamine lipase (Mus musculus), Q8VD66; purified mABHD4, FP-Rh probe fluorescence polarization; 0.54% of 370,000 active;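 active = inhibition exceeding the mean over every tested compound plus 3 SD, cut at about 30% in these data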
Target sequence (Q8VD66 whole entry, looked up): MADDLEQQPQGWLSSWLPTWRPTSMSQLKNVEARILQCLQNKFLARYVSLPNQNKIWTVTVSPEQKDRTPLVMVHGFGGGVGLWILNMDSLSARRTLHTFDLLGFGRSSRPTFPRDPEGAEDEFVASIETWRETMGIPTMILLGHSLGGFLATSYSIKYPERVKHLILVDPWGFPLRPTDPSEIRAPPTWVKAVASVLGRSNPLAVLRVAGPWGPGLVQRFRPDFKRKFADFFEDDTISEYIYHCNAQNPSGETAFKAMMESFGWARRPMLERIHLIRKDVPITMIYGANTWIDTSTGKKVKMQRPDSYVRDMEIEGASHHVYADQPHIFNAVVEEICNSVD
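Test system: mouse ABHD4 enzyme, wild type. Reagent: FP-Rh fluorescent activity-based probe, added after compound pre-incubation. Timing: pre-incubation 45 min, probe exposure 60 min, at 25 °C. Technique: FP readout, ex 525 nm / em 598 nm. Benchmarks: high control S159A mutant with DMSO, low control median of compound wells.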
SIAE inh = human SIAE inhibitors, primary screen, biochemical, fluorescence polarization, FP-Rh probe, 1536-well HTS; Sialate O-acetylesterase (Homo sapiens), Q9HAT2; SIAE FP-Rh probe binding; inhibition, % at 9.66 µM; 0.69% of 370,000 active;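 active = inhibition above a cutoff: mean of compounds within the control limits plus 3 SD of those, cut at about 17% in these data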
HTRA1 conf = HTRA1 protease inhibitors, retest, confirmation, biochemical, fluorescence polarization; AID 540248, 2011; 66% of 1,600 active; recombinant HTRA1, FP-rhodamine activity-based probe; shares compounds with HTRA1 inhibitor; inhibition, % at 5.96 µM;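 active = mean inhibition over three repeats above a set limit taken from the earlier primary screen, cut at about 37% in these data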;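 also: inhibitors block probe binding so polarization drops and inhibition rises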
BSA TAMRA ctr = compounds interfering with TAMRA-BSA probe, counter-screen for TCR-CD3 interaction inhibitor project, biochemical, fluorescence, TAMRA-labeled BSA; shares compounds with TCR-CD3 inh; TAMRA-labeled BSA probe fluorescence counterscreen; inhibition, % at 9.4 µM; 10% of 1,200 active; in the data active = inhibition above about 23%
TCR-CD3 conf = TCR-CD3 interaction inhibitors, retest, confirmation, biochemical, fluorescence, TAMRA-labeled TCR probe | 48% of 1,200 active | TAMRA-labeled TCR probe fluorescence binding assay | AID 652036, 2013 | inhibition, % at 9.4 µM | shares compounds with TCR-CD3 inh
PRMT1 confirm = PRMT1 methyltransferase inhibitors, confirmation, biochemical, fluorescence polarization, triplicate; shares compounds with PRMT1 FP inh; recombinant His-PRMT1, activity-based probe fluorescence polarization; inhibition, % at 2.79 µM; 42% of 3,300 active; AID 687036, 2013;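 active = mean inhibition across replicates above the hit cutoff derived for the earlier primary screen, cut at about 22% in these data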
mABHD4 conf = ABHD4 inhibitors, retest, confirmation, biochemical, fluorescence polarization, mouse; shares compounds with ABHD4 inh; purified mABHD4, FP-Rh probe fluorescence polarization; inhibition, % at 8.92 µM; 55% of 1,800 active; AID 720658, 2013;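 active = mean inhibition across replicates above the hit cutoff set in the primary screen, cut at about 30% in these data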
SIAE confirm = human SIAE inhibitors, retest, confirmation, biochemical, fluorescence polarization, FP-Rh probe, triplicate | shares compounds with SIAE inh | SIAE FP-Rh activity-based probe | inhibition, % at 9.66 µM | 13% of 2,300 active;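 active = mean inhibition of the replicates above the hit cutoff set in the primary screen, cut at about 17% in these data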;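 also: inhibitors lower polarization as more probe stays unbound to SIAE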
Large screens that a line does not name were inactive (follow-up assays come after a bar, where shown). Only some compounds are listed: those with a hit (about 2.6% of all), similar ones and a draw of the others. Rule as the data show it, unless noted: active = inhibition above about 19%; inactive = the rest.

COC(=O)[C@]12C[C@H](CC(=O)NCc3cccc(C(F)(F)F)c3)C(=O)N(Cc3ccc(Cl)cc3Cl)C1=C[C@H](C(C)(C)C)O[C@@H]2C	none (no result: HTRA1 inhibitor, TCR-CD3 inh)
COc1cc(C(C[N+](=O)[O-])c2c(C)cc3ccccn23)ccc1O (stereo not given)	HTRA1 inhibitor 40.3, ABHD4 inh 30.4, SIAE inh 18.8 | HTRA1 conf 39.6 | mABHD4 conf inactive | SIAE confirm inactive
C=CCn1c(SCC(=O)c2ccc(O)c(O)c2)nnc1-c1cccc(C)c1	HTRA1 inhibitor 70.2, ABHD4 inh 41.1, SIAE inh 18.7 | HTRA1 conf 77.6 | mABHD4 conf 29.8 | SIAE confirm inactive
CC(=O)c1cc(-c2cc(C(F)(F)F)cc(C(F)(F)F)c2)c(=O)n2c1CCC2	none (no result: HTRA1 inhibitor, TCR-CD3 inh)
COc1cccc(-c2nnc(SCc3cc(C)ccc3C)n2Cc2ccco2)c1	none (no result: HTRA1 inhibitor, TCR-CD3 inh)
COC(=O)c1cc(-c2ccccc2)c(=O)n2c1CCC2	none (no result: HTRA1 inhibitor, TCR-CD3 inh)
COc1cccc(OC)c1C(=O)NCCc1ccccc1	none
COCC(=O)/C=C1\Sc2ccccc2N1C	none
CC(=O)NC(c1ccc(N(C)C)cc1)c1cc(Cl)c2cccnc2c1O (stereo not given)	HTRA1 inhibitor 65.0, ABHD4 inh 29.7, SIAE inh 23.2 | HTRA1 conf 82.0 | mABHD4 conf 32.7 | SIAE confirm 24.1
COc1ccc(C(NC(C)=O)c2cc(Cl)c3cccnc3c2O)cc1 (stereo not given)	HTRA1 inhibitor 70.5, SIAE inh 19.1 | HTRA1 conf 79.9 | SIAE confirm 19.5
C/C(=N\NC(=O)c1ccncc1)c1ccc(N2CCOCC2)cc1	none
CC(=O)NC(c1ccccc1)c1cc(Cl)c2cccnc2c1O (stereo not given)	HTRA1 inhibitor 70.5, SIAE inh 20.2 | HTRA1 conf 72.1 | SIAE confirm 17.2
CCNc1ccc2noc3c2c1C(=O)c1ccccc1-3	HTRA1 inhibitor 123.1, TCR-CD3 inh 126.1, PRMT1 FP inh 153.6, ABHD4 inh 121.9, SIAE inh 97.8 | HTRA1 conf 112.3 | BSA TAMRA ctr active | TCR-CD3 conf 186.6 | mABHD4 conf 116.0 | SIAE confirm 91.4
O=C1c2ccccc2-c2onc3ccc(N4CCCC4)c1c23	HTRA1 inhibitor 91.4, TCR-CD3 inh 110.8, PRMT1 FP inh 89.5, ABHD4 inh 99.4, SIAE inh 76.3 | HTRA1 conf inactive | BSA TAMRA ctr 186.0 | TCR-CD3 conf 144.8 | PRMT1 confirm 74.0 | mABHD4 conf 70.1 | SIAE confirm 56.4
COc1ccccc1NC1=C(Cl)C(=O)N(c2ccccc2)C1=O	none
